Data on two compounds can be found in ChEMBL document CHEMBL2046351, “Discovery of cyclic sulfone hydroxyethylamines as potent and selective β-site APP-cleaving enzyme 1 (BACE1) inhibitors: structure-based design and in vivo reduction of amyloid β-peptides” (J Med Chem, 2012).

Usually Papp stands for the rate of passage across a membrane or cell layer, normalised by area and donor concentration. By AUC(0-inf) is commonly meant total exposure, with the tail of the curve extrapolated. What is called clearance is the rate of elimination divided by the concentration. The half-life is the time needed for the level to fall by half in the phase considered. The bioavailability is the share of a dose that reaches the circulation, judged against a reference dose that is usually intravenous. As usually defined, the Kp is the ratio of the level in a tissue or fluid to that in plasma or blood.

One data set has as its system MDR1 (human). Kind of data set: Apparent permeability across MDCK cells expressing human MDR1 at 5 uM after 2 hrs by LC-MS analysis. Conditions: dog. In kind it is ADME, cell-based, Canis lupus familiaris. The method in brief:
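MDCK cells retrovirally transduced with human MDR1, seeded on transwells ≥3 days; bidirectional transport at 5 μM, 2 h, 37 °C, LC/MS quantitation. Papp = (dQ/dt)/(A·C0), A 0.11 cm2; ER = Papp B>A / Papp A>B. Means of at least three experiments.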

The nature of data set [1]: AUC (0 to infinity) in C57BL/6 mouse at 2 umol/kg, iv dosed in N-methyl pyrrolidone/blank plasma (10:90 v/v) by LC/MS/MS analysis. In kind it is ADME, organism-based. Details: dose 2 umol/kg, time infinity, route intravenous. The method in brief: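 Male C57BL/6 mice got a single injection into the saphenous vein under light anaesthesia at 5 mL/kg. Blood was taken at 5 and 30 min and 1, 2, 4, 6 and 8 h (n = 3 per time). Blood was extracted by acetonitrile precipitation and quantified by LC-MS/MS against a weighted linear calibration. AUC came from noncompartmental analysis with 1/Y weighting.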

A short description of data set [2]: Blood clearance in C57BL/6 mouse at 2 umol/kg, iv dosed in N-methyl pyrrolidone/blank plasma (10:90 v/v) by LC/MS/MS analysis. In kind it is ADME, organism-based. The method in brief: (§1)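 Male C57BL/6 mice, saphenous vein injection under light anesthesia, 5 mL/kg. Blood at 5, 30 min and 1, 2, 4, 6, 8 h; brain at 5 min, 1, 4, 8 h; n = 3/time. LC-MS/MS after acetonitrile precipitation (brain water-homogenized). Noncompartmental analysis, 1/Y weighting, terminal slope from ≥3 points.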

Data set [3] is described as follows: Volume of distribution at steady state in C57BL/6 mouse at 2 umol/kg, iv dosed in N-methyl pyrrolidone/blank plasma (10:90 v/v) by LC/MS/MS analysis. In kind it is ADME, organism-based. Conditions: read-out: Vdss. The method in brief: as §1
The nature of data set [4]: Half life in C57BL/6 mouse at 2 umol/kg, iv dosed in N-methyl pyrrolidone/blank plasma (10:90 v/v) by LC/MS/MS analysis. In kind it is ADME, organism-based. The method in brief:
as §1

Data set [5] can be described thus: Oral bioavailability in C57BL/6 mouse at 60 umol/kg dosed in HS15/propylenglycol/citrate buffer, pH 4.75, 50 mM (10/5/85, v/v/v) by LC/MS/MS analysis. In kind it is ADME, organism-based. Conditions: in vivo. The method in brief:
(§2)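 Oral gavage (10 mL/kg) to male C57BL/6 mice with iv reference segment (2 μmol/kg, NMP/blank plasma 10:90). Noncompartmental analysis of LC-MS/MS blood profiles, 1/Y weighting; %F = dose-normalized oral AUC / dose-normalized iv AUC × 100, assuming linear pharmacokinetics between doses.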

The subject of data set [6] is Brain. Kind of data set: Drug uptake in APP51/16 transgenic mouse brain at 180 umol/kg, po measured 4 hrs post dosing by LC/MS/MS analysis. In kind it is ADME, organism-based. Particulars: in vivo. The method in brief:
(§3)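 APP51/16 transgenic mice given oral gavage (10 mL/kg); blood and forebrain taken at 4 h postdose. Blood extracted by acetonitrile precipitation; brain homogenized in water, then acetonitrile-precipitated. LC-MS/MS quantitation against weighted linear calibration of analyte/internal standard area ratio.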

The nature of data set [7]: Drug uptake in APP51/16 transgenic mouse blood at 180 umol/kg, po measured 4 hrs post dosing by LC/MS/MS analysis. In kind it is ADME, organism-based. Conditions: read-out: Drug uptake. The method in brief:
as §3

Data set [8] concerns Mus musculus. Kind of data set: Antialzheimer activity in APP51/16 transgenic mouse expressing human APP51/16Npa and mouse Thy1 assessed as reduction in amyloid beta (1 to 40) reduction at 180 umol/kg, po measured 4 hrs post dosing. In kind it is functional. Set-up: scale not given: the % may be the effect or the level left. The method in brief: (§4)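 Hemizygous APP51/16 mice (human APP751 wild-type under murine Thy-1 cassette, C57BL/6 background) gavaged (10 mL/kg), decapitated at 4 h. Forebrain homogenized in TBS with protease inhibitors, 1% TX-100 extract, spun 100000 rpm 30 min 4 °C. Aβ40 by 6E10 electrochemiluminescence immunoassay against spiked nontransgenic extract standards; C99 by APP-C8 western blot, densitometry. Two-tailed Student's t test versus vehicle.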

In data set [9] the test system is Mus musculus. Description: Antialzheimer activity in APP51/16 transgenic mouse expressing human APP51/16Npa and mouse Thy1 assessed as reduction in brain C99 level reduction at 180 umol/kg, po measured 4 hrs post dosing. In kind it is functional. Set-up: scale not given: the % may be the effect or the level left. The method in brief: as §4
Data set [10] has as its system Brain. Kind of data set: Drug uptake in C57BL/6 mouse brain at 6 umol/kg, po dosed in HS15/propylenglycol/citrate buffer, pH 4.75, 50 mM (10/5/85, v/v/v) measured 1 hr post dosing by LC/MS/MS analysis. In kind it is ADME, organism-based. Particulars: in vivo, pH 4.75, 1 h. The method in brief:
(§5)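 Male C57BL/6 mice dosed by oral gavage, 10 mL/kg. Blood sampled 0.25, 0.5, 1, 2, 4, 6 h; brain at 1 and/or 4 h; n = 3 per time. Blood acetonitrile-precipitated, brain water-homogenized then precipitated; LC-MS/MS with weighted linear calibration.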

Data set [11] is described as follows: Drug uptake in C57BL/6 mouse blood at 6 umol/kg, po dosed in HS15/propylenglycol/citrate buffer, pH 4.75, 50 mM (10/5/85, v/v/v) measured 1 hr post dosing by LC/MS/MS analysis. In kind it is ADME, organism-based. Conditions: read-out: Drug uptake. The method in brief: as §5
Data set [12] in a line: Ratio of drug uptake in brain to blood in C57BL/6 mouse at 6 umol/kg, po dosed in HS15/propylenglycol/citrate buffer, pH 4.75, 50 mM (10/5/85, v/v/v) measured 4 hrs post dosing by LC/MS/MS analysis. In kind it is ADME, organism-based. The method in brief: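 Male C57BL/6 mice received the dose by oral gavage at 10 mL/kg. Blood and brain were collected at 1 and/or 4 h postdose. Brain was homogenised in water, and both matrices were extracted by acetonitrile precipitation and quantified by LC-MS/MS. The ratio is mean brain (nmol/g) over mean blood (nmol/mL) concentration, n = 3.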

Data set [13] has as its system Brain. Description: Drug uptake in C57BL/6 mouse brain at 60 umol/kg, po dosed in HS15/propylenglycol/citrate buffer, pH 4.75, 50 mM (10/5/85, v/v/v) measured 1 hr post dosing by LC/MS/MS analysis. In kind it is ADME, organism-based. Conditions: in vivo, pH 4.75, 1 h. The method in brief:
as §5

Data set [14] in a line: Drug uptake in C57BL/6 mouse blood at 60 umol/kg, po dosed in HS15/propylenglycol/citrate buffer, pH 4.75, 50 mM (10/5/85, v/v/v) measured 1 hr post dosing by LC/MS/MS analysis. In kind it is ADME, organism-based. Particulars: read-out: Drug uptake. The method in brief: as §5
A short description of data set [15]: Oral bioavailability in C57BL/6 mouse at 6 umol/kg dosed in carboxymethyl cellulose 0.5% w/v in water/Tween 80 (99.5/0.5, v/v) by LC/MS/MS analysis. Conditions: in vivo. In kind it is ADME, organism-based. The method in brief:
as §2

The subject of data set [16] is Brain. Description: Drug uptake in C57BL/6 mouse brain at 60 umol/kg, po dosed in carboxymethyl cellulose 0.5% w/v in water/Tween 80 (99.5/0.5, v/v) measured 4 hrs post dosing by LC/MS/MS analysis. Particulars: in vivo. In kind it is ADME, organism-based. The method in brief: as §5
Data set [17] is described as follows: Ratio of drug uptake in brain to blood in C57BL/6 mouse at 60 umol/kg, po dosed in carboxymethyl cellulose 0.5% w/v in water/Tween 80 (99.5/0.5, v/v) measured 4 hrs post dosing by LC/MS/MS analysis. In kind it is ADME, organism-based. The method in brief: as §5
Data set [18] in a line: Drug uptake in C57BL/6 mouse blood at 6 umol/kg, po dosed in carboxymethyl cellulose 0.5% w/v in water/Tween 80 (99.5/0.5, v/v) measured 4 hrs post dosing by LC/MS/MS analysis. In kind it is ADME, organism-based. Particulars: read-out: Drug uptake. The method in brief:
as §5

The nature of data set [19]: Ratio of drug uptake in brain to blood in C57BL/6 mouse at 6 umol/kg, po dosed in carboxymethyl cellulose 0.5% w/v in water/Tween 80 (99.5/0.5, v/v) measured 4 hrs post dosing by LC/MS/MS analysis. In kind it is ADME, organism-based. The method in brief:
as §5

On to `CC(C)(C)c1cccc(CN[C@H]2CS(=O)(=O)C[C@@H](Cc3cc(F)c(N)c(OC(C(F)(F)F)C(F)(F)F)c3)[C@@H]2O)c1`, for which, in the data set on MDR1 (human), the apparent permeability (Papp) at 2 h, 5 µM stood at 3 ×10⁻⁶ cm/s. In data set [1], this compound displayed an AUC(0-inf) of 0.407 µM·h. This compound also returned a clearance in data set [2] of 82 mL/min/kg. Moreover, in data set [3], the Vd amounted to 16.3 L/kg. The compound also gave a half-life in data set [4] of 2.9 h. The same compound came in with a bioavailability in data set [5] of 33%. Moreover, the values for the Drug uptake in the data set with Brain [6], in the data set on Brain [10] and with Brain [13] were 1.5 nmol/g, 0.02 nmol/g and 0.23 nmol/g, respectively. The concentration at 4 h in data set [7] was determined as 3700 nM. Besides, the Activity in the data set with Mus musculus [8] came out at 6%; in the data set with Mus musculus [9], 22%. For the same compound, the concentration at 1 h in [11] was 60 nM; in data set [14], 470 nM. Also, the Kp at 4 h in [12] came out at 0.3.
As for `CC(C)(C)c1cccc(CN[C@H]2CS(=O)(=O)C[C@@H](Cc3cc(F)c(N)c(OCC(F)(F)F)c3)[C@@H]2O)c1`, the Papp at 2 h, 5 µM in the data set on MDR1 (human) turned out to be 25 ×10⁻⁶ cm/s. Besides, in [1], the AUC(0-inf) came out at 0.3 µM·h. The clearance in data set [2] stood at 111 mL/min/kg. Besides, the Vd in [3] amounted to 7.2 L/kg. The compound further showed a half-life in [4] of 1.4 h. This compound showed a bioavailability in data set [15] of 52%. In addition, the Drug uptake is on record as 0.55 nmol/g in the data set on Brain [16] and 1.8 nmol/g with Brain [6]. In addition, the Kp at 4 h in data set [17] amounted to 0.3; in data set [19], 11. In addition, the figures for the concentration at 4 h in data set [18] and in data set [7] were 10 nM and 10200 nM, respectively. In addition, the Activity was found to be 31% in the data set with Mus musculus [8] and 34% in the data set on Mus musculus [9].
